Measured values from ChEMBL document CHEMBL1157796, “Coumarins from Galipea panamensis and Their Activity against Leishmania panamensis” (J Nat Prod, 2010).
Values after ≈ are worked out from the molar mass of the structure shown.

Columns and labels:
Leishmania panamensis = assay: Antimicrobial activity against Leishmania panamensis M/HOM//87/UA140 transfected with p6.5-egfp after 72 hrs by MTT assay; assay type: functional, organism-based; conditions: M/HOM//87/UA140, 72 h
Procedure, shortened: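 Axenic amastigotes of L. panamensis M/HOM//87/UA140 epirGFP strain (1 × 10^6 parasites/mL) incubated at 32 °C in Schneider's Drosophila medium pH 5.2 with 20% heat-inactivated FCS. Six concentrations, 3.1-100 µg/mL, from DMSO solutions, 72 h. MTT then added for 4 h, stopped with 2-propanol/SDS, OD 570 nm. DMSO-treated and untreated parasites as controls, amphotericin B as reference. Two independent experiments in triplicate, EC50 by Probit analysis.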

[1] = Selectivity index, ratio of CC50 for human U937 cells to EC50 for Leishmania panamensis M/HOM//87/UA140; assay type: toxicity, cell-based, U-937; conditions: read-out: Selectivity Index
[2] = Cytotoxicity against human U937 cells; assay type: cell-based, U-937

| SMILES | EC50 (Leishmania panamensis) | selectivity ratio [1] | CC50 [2] |
| --- | --- | --- | --- |
| COc1ccc2ccc(=O)oc2c1-c1cocc1C | 10 µg/mL (≈ 39 µM) | 3 | 33 µg/mL (≈ 129 µM) |
| C=C(C)[C@H]1O[C@@H]1c1c(OC[C@H]2OC2(C)C)ccc2ccc(=O)oc12 (relative stereo) | 10 µg/mL (≈ 30.5 µM) | 1 | 9.7 µg/mL (≈ 29.5 µM) |
| COc1ccc2ccc(=O)oc2c1C(C=O)=C(C)C [MURRALONGIN] | > 100 µg/mL |  | 121 µg/mL (≈ 470 µM) |
| C=C(C)[C@H]1O[C@@H]1c1c(OC)ccc2ccc(=O)oc12 [PHEBALOSIN] |  | 1.5 | 20.7 µg/mL (≈ 80.1 µM) |
